Source: PubChem BioAssay
This is a sample that favours compounds with a hit; in the whole collection about 1.9% have one here.
CHRM4 antagonist: human M4 muscarinic receptor antagonists, primary screen, CHO cells, Fluo-8 calcium fluorescence; inhibition, % at 3 µM; AID 624125, 2012; hit rate 0.73% among 360,000; CHO-hM4 cells, ACh EC80; Muscarinic acetylcholine receptor M4 (Homo sapiens), P08173;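 active = inhibition above its plate's cutoff, the mean inhibition of sample wells plus 3 SD, cut at about 27% in these data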
M5 ag: human M5 muscarinic receptor agonists, primary screen, CHO-K1 cells, Fluo-8 calcium fluorescence. Muscarinic acetylcholine receptor M5 (Homo sapiens), P08912. CHO-K1 hM5 cells; 0% DMSO wells, 100% maximal acetylcholine response. activation, % at 3 µM. hit rate 0.19% among 360,000. AID 624037, 2012;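 active = activation above the run's mean over test compounds plus 3 SD, cut at about 23% in these data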;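 note: signal is peak over basal fluorescence ratio across the kinetic read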
Target sequence (P08912 whole entry, looked up): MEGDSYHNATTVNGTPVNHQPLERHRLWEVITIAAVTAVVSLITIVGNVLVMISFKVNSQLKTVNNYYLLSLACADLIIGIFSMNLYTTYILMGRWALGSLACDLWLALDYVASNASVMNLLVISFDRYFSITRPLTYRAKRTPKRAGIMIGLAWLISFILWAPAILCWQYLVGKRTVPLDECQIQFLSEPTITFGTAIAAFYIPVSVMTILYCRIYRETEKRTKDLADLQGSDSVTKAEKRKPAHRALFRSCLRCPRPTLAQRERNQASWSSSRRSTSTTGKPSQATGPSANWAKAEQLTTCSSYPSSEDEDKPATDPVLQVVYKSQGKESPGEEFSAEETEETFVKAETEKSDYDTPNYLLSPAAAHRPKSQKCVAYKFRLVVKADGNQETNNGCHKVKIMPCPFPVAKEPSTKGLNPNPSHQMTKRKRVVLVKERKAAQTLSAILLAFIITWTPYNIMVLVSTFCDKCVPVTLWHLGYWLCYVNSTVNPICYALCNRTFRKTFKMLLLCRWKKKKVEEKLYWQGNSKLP
M5 antag: human M5 muscarinic receptor antagonists, primary screen, CHO cells, Fluo-8 calcium fluorescence; Muscarinic acetylcholine receptor M5 (Homo sapiens), P08912; hit rate 0.59% among 360,000; CHO-hM5 cells, ACh EC80; inhibition, % at 3 µM;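 active = inhibition above a per-plate cutoff, the mean of that plate's test compounds plus 3 SD, cut at about 27% in these data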
M5 PAM: human M5 muscarinic receptor positive allosteric modulators, primary screen, CHO-K1 cells, Fluo-8 calcium fluorescence; Muscarinic acetylcholine receptor M5 (Homo sapiens), P08912; CHO-K1 hM5, ACh EC20 PAM; 0% = ACh EC20, 100% = ACh EC100; activation, % at 3 µM; hit rate 0.3% among 360,000; AID 624038, 2012;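 active = activation above the run cutoff, the mean activation of all test compounds plus 3 SD, cut at about 18% in these data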
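Assay system: CHO-K1 hM5 cells / Incubation: Fluo-8 loading 80 min at 37 °C plus 30 min room temperature / Technique: Fluo-8 calcium dye fluorescence, kinetic read / Repeats: single replicate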
CHRM4 PAM: human M4 muscarinic receptor positive allosteric modulators, primary screen, CHO-K1 cells, Fluo-8 calcium fluorescence. hit rate 0.4% among 360,000. Muscarinic acetylcholine receptor M4 (Homo sapiens), P08173. activation, % at 3 µM. CHO-K1 hM4/Gqi5, ACh EC20; 0% = ACh EC20, 100% = maximal ACh;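 active = activation above its plate's cutoff, the mean activation of sample wells plus 3 SD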
CHRM4 agonist: human M4 muscarinic receptor agonists, primary screen, CHO-K1 cells, Fluo-8 calcium fluorescence; Muscarinic acetylcholine receptor M4 (Homo sapiens), P08173; CHO-K1 hM4/Gqi5; vehicle 0%, full acetylcholine response 100%; activation, % at 3 µM; hit rate 0.14% among 360,000; AID 624127, 2012;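 active = activation above the run mean over all test wells plus 3 SD, cut at about 32% in these data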;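 note: peak over basal fluorescence ratio per well then scaled between controls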
Numbers stand for hits.

Screening Cc1c(C(=O)O)sc(=S)n1-c1ccccc1 returned CHRM4 antagonist inactive, M5 ag inactive, M5 antag inactive, M5 PAM inactive, CHRM4 PAM 20 and CHRM4 agonist inactive.
Screening CCN(CC#CCC(O)(c1ccccc1)c1ccccc1)C(C)C returned CHRM4 antagonist 31, M5 ag inactive, M5 antag inactive, M5 PAM inactive, CHRM4 PAM inactive and CHRM4 agonist inactive.
`CC(=O)c1ccc(N2CCN(c3ccccc3O)CC2)c([N+](=O)[O-])c1` gave CHRM4 antagonist inactive, M5 ag inactive, M5 antag 31, M5 PAM inactive, CHRM4 PAM inactive and CHRM4 agonist inactive.
For COc1ccc(C(C#N)=C2C=CC(=NO)C=C2)cc1 the results were CHRM4 antagonist inactive, M5 ag inactive, M5 antag inactive, M5 PAM inactive, CHRM4 PAM inactive and CHRM4 agonist inactive.
COC(=O)c1ccc(OCCN2C3=NCCN3c3ccccc32)cc1 was read as CHRM4 antagonist 40, M5 ag inactive, M5 antag inactive, M5 PAM inactive, CHRM4 PAM inactive and CHRM4 agonist inactive.
`CCn1nnnc1SCC(=O)Nc1ccc(OCc2ccccc2)cc1` gave CHRM4 antagonist inactive, M5 ag inactive, M5 antag inactive, M5 PAM 34, CHRM4 PAM 27 and CHRM4 agonist inactive.
`CC1CCCCN1CCCNC(=O)C1CCN(c2nc3ccccc3o2)CC1` (stereo unspecified) gave CHRM4 antagonist 55, M5 ag inactive, M5 antag inactive, M5 PAM inactive, CHRM4 PAM inactive and CHRM4 agonist inactive.
O=C(NCc1ccccc1)c1ccc(CS(=O)(=O)c2ccccc2)o1 was read as CHRM4 antagonist inactive, M5 ag inactive, M5 antag inactive, M5 PAM 21.9, CHRM4 PAM inactive and CHRM4 agonist inactive.
Screening O=C(c1cc(COc2ccc3ncccc3c2)on1)N1CCCC1 returned CHRM4 antagonist inactive, M5 ag inactive, M5 antag inactive, M5 PAM inactive, CHRM4 PAM inactive and CHRM4 agonist inactive.
COc1ccc(OCC(O)CN2CCC(CN3C(=O)c4cccc5cccc(c45)C3=O)CC2)cc1 (stereo unspecified) was read as CHRM4 antagonist 27, M5 ag inactive, M5 antag inactive, M5 PAM inactive, CHRM4 PAM inactive and CHRM4 agonist inactive.
Screening OC(CCN1CCOCC1)(c1ccc(Cl)cc1)C1CCCCC1 (stereo unspecified) returned CHRM4 antagonist 39, M5 ag inactive, M5 antag 29, M5 PAM inactive, CHRM4 PAM inactive and CHRM4 agonist inactive.
Cc1cc(F)ccc1-c1cc(C(=O)NC2CCCCC2)[nH]n1 was read as CHRM4 antagonist inactive, M5 ag inactive, M5 antag inactive, M5 PAM inactive, CHRM4 PAM inactive and CHRM4 agonist inactive.
For COC(=O)c1cc(Cl)nc2ccccc12 the results were CHRM4 antagonist inactive, M5 ag inactive, M5 antag inactive, M5 PAM 21.4, CHRM4 PAM inactive and CHRM4 agonist inactive.
`CN(C)CCCn1c(=O)n(Cc2ccco2)c(=O)c2c3c(sc21)CCCCC3` gave CHRM4 antagonist inactive, M5 ag inactive, M5 antag inactive, M5 PAM 18.3, CHRM4 PAM inactive and CHRM4 agonist inactive.
COc1cccc(N(C(=O)Cn2nnc3ccccc32)C(C(=O)NCc2ccco2)c2cccnc2)c1 (stereo unspecified) was read as CHRM4 antagonist inactive, M5 ag inactive, M5 antag inactive, M5 PAM inactive, CHRM4 PAM inactive and CHRM4 agonist inactive.
CC(=O)N1CCOc2ccc(S(=O)(=O)NCC3CCC(C(=O)NCCC(C)C)CC3)cc21 (stereo unspecified) was read as CHRM4 antagonist inactive, M5 ag inactive, M5 antag inactive, M5 PAM inactive, CHRM4 PAM 15.5 and CHRM4 agonist inactive.
`CC(=O)Nc1ccc(Nc2c3c4c(cccc4n(C)c2=O)C(=O)c2ccccc2-3)cc1` gave CHRM4 antagonist inactive, M5 ag inactive, M5 antag inactive, M5 PAM inactive, CHRM4 PAM inactive and CHRM4 agonist inactive.
Screening Cc1cc(Cl)ccc1OCC(=O)Nc1ccncc1 returned CHRM4 antagonist inactive, M5 ag inactive, M5 antag 33, M5 PAM inactive, CHRM4 PAM inactive and CHRM4 agonist inactive.
O=C(c1ccc(S(=O)(=O)c2cccc(Cl)c2)c([N+](=O)[O-])c1)N1CCN(c2ccccn2)CC1 was read as CHRM4 antagonist 44, M5 ag inactive, M5 antag 52, M5 PAM inactive, CHRM4 PAM inactive and CHRM4 agonist inactive.
CON=C1C=C(C)C(=O)C(C)=C1C was read as CHRM4 antagonist inactive, M5 ag inactive, M5 antag inactive, M5 PAM inactive, CHRM4 PAM inactive and CHRM4 agonist inactive.
For Cc1ccccc1C(=O)NC1CCN(CC(=O)Nc2ccccc2)CC1 the results were CHRM4 antagonist inactive, M5 ag inactive, M5 antag inactive, M5 PAM inactive, CHRM4 PAM inactive and CHRM4 agonist inactive.
O=C(NCc1ccccn1)[C@@H]1CCCN1C(=O)[C@@H]1CCCN1C(=O)c1ccc(Cl)cc1 was read as CHRM4 antagonist inactive, M5 ag inactive, M5 antag inactive, M5 PAM inactive, CHRM4 PAM inactive and CHRM4 agonist inactive.
`O=C(COc1ccccc1)N1c2ccccc2Sc2ccccc21` gave CHRM4 antagonist inactive, M5 ag inactive, M5 antag inactive, M5 PAM inactive, CHRM4 PAM inactive and CHRM4 agonist inactive.
`O=C(NCc1ccccc1)C1C(=O)Nc2ccccc2C(=O)N1Cc1ccccc1` (stereo unspecified) gave CHRM4 antagonist inactive, M5 ag inactive, M5 antag inactive, M5 PAM inactive, CHRM4 PAM inactive and CHRM4 agonist inactive.
